The record followed here is ChEMBL document CHEMBL4266033, “Neolymphostin A Is a Covalent Phosphoinositide 3-Kinase (PI3K)/Mammalian Target of Rapamycin (mTOR) Dual Inhibitor That Employs an Unusual Electrophilic Vinylogous Ester” (J Med Chem, 2018).

Data set [1] concerns the target Epidermal growth factor receptor (Homo sapiens) (UniProt P00533). The data set can be described thus: Inhibition of EGFR in human HeLa cells assessed as reduction in EGF-stimulated EGFR Y1068 phosphorylation at 100 nM preincubated for 10 mins followed by EGF stimulation measured after 5 mins by Western blot analysis. The data set is classed as cell-based. The procedure, abridged:
(§1)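 HeLa cells serum-starved overnight, pretreated with compound for 10 min, then stimulated with EGF at 10 ng mL-1 for 5 min. Lysis in boiling SDS sample buffer, protein quantified, equal protein boiled 5 min and run on SDS-PAGE. Transfer to PVDF, Western blot for EGFR/pEGFR (Tyr1068), AKT/pAKT (Ser473, Thr308), ERK1/2/pERK1/2 (Thr202/Tyr204) and GAPDH, with ECL detection.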
On the technique in general: A western blot detects proteins with antibodies after separation by electrophoresis.

In data set [2] the test system is HeLa. The data set can be described thus: Inhibition of PI3K in human HeLa cells assessed as reduction in EGF-stimulated AKT phosphorylation at S473 at 100 nM preincubated for 10 mins followed by EGF stimulation measured after 5 mins by Western blot analysis. The data set is classed as cell-based. An outline of the steps: as §1
Data set [3] addresses Epidermal growth factor receptor (Homo sapiens) (UniProt P00533). In words: Inhibition of EGFR in human HeLa cells assessed as reduction in EGF-stimulated ERK1/2 phosphorylation at T202/Y204 at 100 nM preincubated for 10 mins followed by EGF stimulation measured after 5 mins by Western blot analysis. The format is cell-based. An outline of the steps:
as §1

Data set [4] concerns HeLa. The data set can be described thus: Inhibition of PI3K in human HeLa cells assessed as reduction in EGF-stimulated AKT phosphorylation at T308 at 100 nM preincubated for 10 mins followed by EGF stimulation measured after 5 mins by Western blot analysis. The format is cell-based. The procedure, abridged:
as §1

Data set [5] can be described thus: Electrophilicity towards N-alpha-acetyl lysine in 100 mM pH 8.1 phosphate buffer assessed as 3-hydroxy-1-(pyridin-2-yl)prop-2-en-1-one formation using 10 fold excess N-alpha-acetyl lysine at 25 degC by NMR spectrscopy. The data set is classed as physicochemical. An outline of the steps: (§2)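 NMR kinetics of the model electrophile with and without Nα-acetyl lysine, set up as in the glutathione protocol. Phosphate-buffered D2O (100 mM) was at pH 8.1. Electrophile diluted from a 200 mM DMSO-d6 stock; lysine solution freshly prepared in the same buffer.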

The nature of data set [6]: Electrophilicity towards N-alpha-acetyl lysine in 100 mM pH 7.4 phosphate buffer using 10 fold excess N-alpha-acetyl lysine at 25 degC by NMR spectrscopy. The format is physicochemical. The procedure, abridged:
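Model electrophile with tenfold excess Nα-acetyl lysine in 100 mM phosphate buffer, pH 7.4, at 25 °C. Set up as in the glutathione NMR kinetics (1.0 mM electrophile from DMSO-d6 stock, buffered D2O).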

A short description of data set [7]: Glutathione reactivity assessed as formation of (2S)-2-amino-5-((2R)-1-(carboxymethylamino)-3-(1-methoxy-3-oxo-3-(pyridin-2-yl)propylthio)-1-oxopropan-2-ylamino)-5-oxopentanoic acid in presence of pH 7.4 at 25 degC by NMR based method. The data set is classed as physicochemical. As to conditions: gsh.
The nature of data set [8]: Electrophilicity towards N-alpha-acetyl lysine in 100 mM pH 8.1 phosphate buffer assessed as (S)-2-acetamido-6-(3-oxo-3-(pyridin-2-yl)prop-1-enylamino)hexanoic acid formation using 10 fold excess N-alpha-acetyl lysine at 25 degC by NMR spectrscopy. The format is physicochemical. The procedure, abridged: as §2
Data set [9] in a line: Glutathione reactivity assessed as formation of (2S)-2-amino-5-((2R)-1-(carboxymethylamino)-3-(1-methoxy-3-oxo-3-(pyridin-2-yl)propylthio)-1-oxopropan-2-ylamino)-5-oxopentanoic acid in presence of pH 7.4 at 37 degC by NMR based method. The data set is classed as physicochemical. The following applies: gsh.
Data set [10] relates to HeLa. The data set can be described thus: Inhibition of PI3K in human HeLa cells assessed as reduction in EGF-stimulated AKT phosphorylation at S473 at 1 to 100 nM preincubated for 10 mins followed by EGF stimulation measured after 5 mins by Western blot analysis. The data set is classed as cell-based. An outline of the steps: (§3)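 HeLa cells were serum-starved overnight, pretreated with compound for 10 min, then stimulated with 10 ng mL-1 EGF for 5 min. Lysis was in boiling SDS sample buffer, with protein quantified at 660 nm. Equal protein was resolved by SDS-PAGE and Western blotted for pEGFR Tyr1068, pAKT Ser473/Thr308, and pERK1/2 Thr202/Tyr204 with total proteins and GAPDH, detected by ECL.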

Data set [11] has as its system HeLa. In words: Inhibition of PI3K in human HeLa cells assessed as reduction in EGF-stimulated AKT phosphorylation at T308 at 1 to 100 nM preincubated for 10 mins followed by EGF stimulation measured after 5 mins by Western blot analysis. The format is cell-based. The procedure, abridged:
as §3

Activity calls are given as the source filed them. The calls are words filed in the database; no cut-off is given here.

Epidermal growth factor receptor (Homo sapiens), sequence (P00533 whole entry): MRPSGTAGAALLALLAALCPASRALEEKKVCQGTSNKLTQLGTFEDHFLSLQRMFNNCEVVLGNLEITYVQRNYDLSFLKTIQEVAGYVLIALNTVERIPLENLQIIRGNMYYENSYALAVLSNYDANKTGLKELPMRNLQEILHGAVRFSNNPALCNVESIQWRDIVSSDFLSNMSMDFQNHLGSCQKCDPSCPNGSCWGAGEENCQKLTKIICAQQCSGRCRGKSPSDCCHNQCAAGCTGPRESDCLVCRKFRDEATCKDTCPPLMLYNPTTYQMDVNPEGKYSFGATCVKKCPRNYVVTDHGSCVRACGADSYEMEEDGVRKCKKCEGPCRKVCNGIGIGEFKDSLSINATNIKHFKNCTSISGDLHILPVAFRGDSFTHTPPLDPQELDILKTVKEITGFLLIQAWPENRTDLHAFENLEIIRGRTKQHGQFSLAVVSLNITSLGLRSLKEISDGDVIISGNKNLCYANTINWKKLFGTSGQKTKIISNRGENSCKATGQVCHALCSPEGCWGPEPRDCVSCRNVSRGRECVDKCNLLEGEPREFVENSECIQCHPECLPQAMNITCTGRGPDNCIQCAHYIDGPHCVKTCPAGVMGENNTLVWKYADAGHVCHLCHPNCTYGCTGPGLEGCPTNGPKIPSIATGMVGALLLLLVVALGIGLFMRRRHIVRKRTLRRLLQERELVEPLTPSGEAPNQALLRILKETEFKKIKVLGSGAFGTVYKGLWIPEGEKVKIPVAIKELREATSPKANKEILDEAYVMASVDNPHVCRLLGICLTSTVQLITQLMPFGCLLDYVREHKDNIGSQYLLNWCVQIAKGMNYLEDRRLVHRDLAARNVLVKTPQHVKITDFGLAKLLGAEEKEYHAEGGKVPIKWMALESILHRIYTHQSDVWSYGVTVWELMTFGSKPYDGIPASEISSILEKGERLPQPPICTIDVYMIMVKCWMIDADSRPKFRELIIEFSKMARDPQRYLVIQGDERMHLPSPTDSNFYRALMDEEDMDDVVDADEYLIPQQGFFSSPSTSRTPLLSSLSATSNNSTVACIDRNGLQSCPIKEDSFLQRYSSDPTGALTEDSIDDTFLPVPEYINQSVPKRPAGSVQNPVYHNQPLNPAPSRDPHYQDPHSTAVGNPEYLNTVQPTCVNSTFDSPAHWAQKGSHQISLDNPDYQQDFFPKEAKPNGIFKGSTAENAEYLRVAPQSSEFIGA

Turning to `COC[C@H]1OC(=O)c2coc3c2[C@@]1(C)C1=C(C3=O)[C@@H]2CCC(=O)[C@@]2(C)C[C@H]1OC(C)=O`, the inhibition entry in data set [1] and in data set [3] was “inactive” in each case. Further, the inhibition entry in the data set with HeLa [2] and with HeLa [4] was “Active” each time.

In the case of `CO/C=C/C(=O)c1ccccn1`, the t1/2 in [5] was determined as 1440 min; in [7], 13 min; in data set [8] it was 60 min; in data set [9], 5.4 min. In addition, the Activity entry in [6] was “Not Active”.

Take `CC(C)C(=O)Nc1cc(N)c2c3c(cc(C(=O)CCO)nc13)C=N2`: the inhibition result in the data set on HeLa [10] and in the data set with HeLa [11] was “inactive” throughout.
